Results from ChEMBL document CHEMBL2150890, “Antioxidant properties of Mannich bases” (Bioorg Med Chem Lett, 2012).
Active and inactive are the calls of the source. The calls are words filed in the database; no cut-off is given here.

Assays:
[1] = system: Radical scavenging activity; assay: Antioxidant activity of the compound assessed as DPPH radical scavenging activity; assay type: functional
In short: (§1)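 Scavenging of the DPPH radical read by absorbance at 520 nm. % scavenging = (A_blank − A_sample)/A_blank × 100. Scavenging also followed at 0.5, 1, 2, 4, 6, 12 and 24 h. Three independent experiments, mean ± SD, one-way ANOVA.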

[2] = Antioxidant activity of the compound in phosphate buffer at pH 6.6 assessed as potassium ferric cyanide ion reducing activity at 6.25 to 100 uM after 20 mins; assay type: functional; parameters: scale not given: the % may be the effect or the level left
In short: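 Ferricyanide reducing power: sample in 0.2 M phosphate buffer, pH 6.6, incubated with 1% w/v potassium ferricyanide at 50 °C for 20 min. Reducing effect expressed relative to vitamin C; three independent experiments, mean ± SD.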

[3] = Antioxidant activity of the compound assessed as phosphate/Mo5 complex formation at 6.25 to 100 uM after 90 mins; assay type: functional
In short: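 Phosphomolybdenum method: compound incubated with 0.6 M H2SO4, 28 mM sodium phosphate and 4 mM ammonium molybdate at 95 °C for 90 min. After cooling to room temperature, absorbance read at 695 nm against a blank. Result expressed as vitamin C equivalent; three independent experiments, mean ± SD.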

[4] = system: Radical scavenging activity; assay: Antioxidant activity of the compound assessed as DPPH radical scavenging activity at 50 uM; assay type: functional; in short: as §1
[5] = Ratio of alpha-tocopherol IC50 to compound IC50 for antioxidant activity of the compound assessed as DPPH radical scavenging activity
RAW264.7 [6] = assay: Antioxidant activity in mouse RAW264.7 cells assessed as inhibition of H2O2-induced intracellular ROS formation after 30 mins in dark prior to H2O2 challenge measured after 30 mins post H2O2 challenge by H2DCF-DA based flow cytometry; assay type: functional, cell-based
In short: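 RAW 264.7 cells grown in DMEM/10% FBS at 37 °C, 5% CO2. Loaded with 20 µM H2DCF-DA in HBSS for 30 min, then compound (50 and 100 µM) in HBSS for 30 min at 37 °C in the dark. H2O2 challenge for 30 min, cells scraped and filtered, flow cytometry at 488 nm excitation. Geometric mean fluorescence reported; three independent experiments, mean ± SD.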

RAW264.7 [7] = assay: Cytotoxicity against mouse RAW264.7 cells up to 100 uM after 24 hrs by MTT assay; assay type: cell-based; conditions: raw264.7, 24 h
In short: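 RAW 264.7 cells (DMEM, 10% FBS, 2 mM glutamine, penicillin/streptomycin; 37 °C, 5% CO2) seeded at 1 × 10^4 cells/well. After 24 h, treated with a range of compound concentrations for 24 h. MTT (1 mg/mL) added for 4 h, formazan dissolved in DMSO, absorbance read at 540 nm.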

Compound	IC50 [1] [µM]	Activity [2]	Activity [3] [%]	Activity [4]	Ratio IC50 [5]	inhibition (RAW264.7 [6])	Activity (RAW264.7 [7])
Oc1ccccc1O [CATECHOL]	36						
O=C1[C@@H]2CCC[C@@H]1[C@H](c1ccc(O)c(O)c1)N[C@@H]2c1ccc(O)c(O)c1	26.1	163%	62.3	80%	1	Dose-dependent effect	Non-toxic
O=C1O[C@H]([C@@H](O)CO)C(O)=C1O		Active		Active			
COc1cc([C@H]2N[C@@H](c3ccc(O)c(OC)c3)[C@H]3CCC[C@H]2C3=O)ccc1O		116%	56.8	80%			
COc1cc(/C=C/C(=O)CC(=O)/C=C/c2ccc(O)c(OC)c2)ccc1O [CURCUMIN]	35.1						
Cc1c(C)c2c(c(C)c1O)CC[C@@](C)(CCC[C@H](C)CCC[C@H](C)CCCC(C)C)O2 [ALPHA-TOCOPHEROL]	59			Active			
